For 1 compound, Activity and MIC results are on record in ChEMBL document CHEMBL1142147, “Action of disinfectant quaternary ammonium compounds against Staphylococcus aureus” (2007).

Structures are written as SMILES. Active and inactive are the calls of the source. The rule behind the calls is not given here.

Experiment [1] deals with Staphylococcus aureus. Nature of the experiment: Loss of membrane integrity in Staphylococcus aureus ATCC 6538 at above 4.5 ug/ml. Type of experiment: functional, organism-based. In outline:
(§1)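 Cells (final 2 × 10⁹ CFU/ml) exposed to 4.5 to 18 μg/ml biocide or HEPES at 25°C, shaken. Samples filtered (0.45 μm) at timed points up to 240 min. K⁺ measured by flame emission at 766.5 nm and 260-nm material by A260. Each expressed as percent of the maximal pool (cetrimide 1 mM; TCA extraction). Mean % leakage at 30 min plotted against concentration.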

The test system of experiment [2] is Staphylococcus aureus. The experiment can be described thus: Induction of membrane collapse in Staphylococcus aureus ATCC 6538 at 12 ug/ml. Type of experiment: functional, organism-based. In outline: as §1
In experiment [3] the test system is Staphylococcus aureus. The experiment can be described thus: Antibacterial activity against 10^6 CFU/ml Staphylococcus aureus ATCC 6538 after 48 hrs. Format: functional. To be noted: ATCC 6538, 48 h. In outline:
(§2)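 Spots of 5 μl inoculum (10-fold dilutions, 1 × 10⁹ to 1 × 10⁵ CFU/ml in HEPES) applied in triplicate. Incubated at 35°C and read visually at 24 and 48 h. MIC taken as no growth or <10 colonies in every spot of the triplicate.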

Experiment [4] concerns Staphylococcus aureus. The experiment can be described thus: Reduction of cell count in Staphylococcus aureus ATCC 6538 between 6 to 18 hrs exposure. Type of experiment: functional. The arrangement: scale not given: the % may be the effect or the level left. In outline: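 Cells pre-exposed 4 h at 35°C to 9 μg/ml biocide, neutralized, washed, and held in HEPES at 35°C. Samples taken at 0 to 48 h, serially diluted, plated on TSA, incubated 18 h at 37°C and counted as CFU/ml.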

Experiment [5] has as its system Staphylococcus aureus. Nature of the experiment: Intracellular coagulation in Staphylococcus aureus ATCC 6538 at tested concentrations 4.5, 9, 12 and 15 ug/ml. Type of experiment: functional, organism-based.
Experiment [6] relates to Staphylococcus aureus. Nature of the experiment: Antibacterial activity against 10^9 CFU/ml Staphylococcus aureus ATCC 6538 after 48 hrs. Type of experiment: functional. The conditions noted are these: ATCC 6538, 48 h. In outline: as §2
Experiment [7] concerns Staphylococcus aureus. Nature of the experiment: Induction of autolysis in Staphylococcus aureus ATCC 6538 at 9 ug/ml. Format: functional, organism-based. In outline: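 Washed cells (final 2 × 10⁹ CFU/ml) held with biocide at 9 μg/ml in HEPES at 35°C for 4 h, shaken. Then neutralized with lecithin/Tween 80, washed, and resuspended in HEPES at 35°C. Filtrates (0.45 μm) taken at 0, 2, 4, 18, 22 and 24 h and read at A260. Autolysis taken as 260-nm leakage above the TCA-extractable pool.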

Experiment [8] has as its system Staphylococcus aureus. Nature of the experiment: Antibacterial activity against 10^7 CFU/ml Staphylococcus aureus ATCC 6538 after 48 hrs. Format: functional. The conditions noted are these: ATCC 6538, 48 h. In outline:
as §2

Experiment [9] relates to Staphylococcus aureus. Nature of the experiment: Antibacterial activity against 10^5 CFU/ml Staphylococcus aureus ATCC 6538 after 48 hrs. Format: functional. The conditions noted are these: ATCC 6538, 48 h. In outline: as §2
The test system of experiment [10] is Staphylococcus aureus. Nature of the experiment: Antibacterial activity against 10^8 CFU/ml Staphylococcus aureus ATCC 6538 after 48 hrs. Type of experiment: functional. To be noted: ATCC 6538, 48 h. In outline:
as §2

What is called MIC is the lowest concentration that inhibits growth of the organism. For the compound `CCCCCCCCCC[N+](C)(C)CCCCCCCCCC.[Cl-]` [DIDECYLDIMETHYLAMMONIUM CHLORIDE], the outcome in [1], in [2] and in experiment [7] was Active. The MIC in [3] is 0.4 µg/mL; in experiment [6], 1.6 µg/mL; in experiment [8] it was 0.4 µg/mL; in [9] it was 0.4 µg/mL; in experiment [10], 0.6 µg/mL. Moreover, in [4], the Activity amounted to 90%. Moreover, the outcome in experiment [5] was inactive.
